Screening data as filed in PubChem BioAssay.
This is a sample that favours compounds with a hit; in the whole collection about 2.1% have one here.
EBNA-1 inhibitor – blocks EBNA-1 binding to DNA; EBNA-1 DNA binding, fluorescence polarization; inhibition, % at 14.8 µM; hit rate 0.34% among 300,000; AID 1950; in the data active means inhibition above about 28%
PABP1 MLLE inh – inhibitors of microRNA-mediated deadenylation, human PABP1 MLLE binding | P11940 | GST-MLLE / FITC-PAM2 fluorescence polarization | inhibition, % at 20 µM | hit rate 0.36% among 360,000 | AID 588489; in the data active means inhibition above about 35%, passing the limit was not always enough;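 further: plate controls were DMSO wells with GST-MLLE for no effect and wells lacking GST-MLLE protein for full effect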
Target sequence (P11940 whole entry, looked up): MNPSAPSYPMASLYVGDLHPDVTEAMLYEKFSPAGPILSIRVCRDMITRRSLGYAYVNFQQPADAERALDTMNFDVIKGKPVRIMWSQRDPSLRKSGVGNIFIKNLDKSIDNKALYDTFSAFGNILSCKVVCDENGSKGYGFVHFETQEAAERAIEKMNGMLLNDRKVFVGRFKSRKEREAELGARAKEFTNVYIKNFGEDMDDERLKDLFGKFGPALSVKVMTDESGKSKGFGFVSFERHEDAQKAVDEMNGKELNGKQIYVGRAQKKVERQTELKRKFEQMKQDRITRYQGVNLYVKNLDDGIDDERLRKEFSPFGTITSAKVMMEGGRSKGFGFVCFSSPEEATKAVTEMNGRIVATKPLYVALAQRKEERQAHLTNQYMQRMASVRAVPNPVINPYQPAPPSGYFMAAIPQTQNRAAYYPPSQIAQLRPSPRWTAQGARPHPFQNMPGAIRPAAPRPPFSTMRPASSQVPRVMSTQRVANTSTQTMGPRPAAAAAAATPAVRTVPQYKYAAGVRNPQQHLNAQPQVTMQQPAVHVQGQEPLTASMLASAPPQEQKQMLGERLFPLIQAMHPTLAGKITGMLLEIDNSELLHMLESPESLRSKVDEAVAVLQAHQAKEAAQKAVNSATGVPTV
PABP FP inh – blocks human PABP binding to poly(A) RNA. P11940. inhibition, % at 35 µM. fluorescence polarization. hit rate 1% among 290,000. AID 2014;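 further: calls also rest on retests at 20 µM and on dose response follow-up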
eIF4H inh – inhibitors of RNA binding by human eIF4H. eIF4H fluorescence polarization binding assay. inhibition, % at 35 µM. hit rate 0.94% among 290,000. AID 2012;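 further: calls also rest on retests at 20 µM and on dose response follow-up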
ZTA DNA inh – blocks Epstein-Barr virus ZTA, an EBNA-1 counter-screen; AID 2234; P03206; ZTA-DNA binding, fluorescence polarization; inhibition, % at 11 µM; hit rate 0.15% among 320,000; in the data active means inhibition above about 33%
HCV NS3 hel inh – blocks Hepatitis C virus NS3 helicase unwinding. NS3 helicase DNA unwinding, Cy5 molecular beacon fluorescence. inhibition, % at 10.9 µM. hit rate 0.56% among 290,000;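 active means inhibition above the mean of all tested compounds plus 3 SD, set per campaign, cut at about 35% in these data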;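 further: 0% = DMSO wells and 100% = thioflavine S control wells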
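Test system: hepatitis C virus NS3 helicase domain fragment enzyme. Also added: annealed dual-labelled DNA beacon duplex, ATP-started. Timing: 60 min unwinding reaction at 25 °C after ATP addition. Technique: Cy5 fluorescence. Measure: % inhibition of unwinding.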
The depositor's hits bear a star. Unless noted, how the calls were made is not given here.

For Cc1c(C(C)(C)C)c(C=S)n2ccccc12 the results were EBNA-1 inhibitor 13, PABP1 MLLE inh 29, PABP FP inh 111*, eIF4H inh 77*, ZTA DNA inh -5 and HCV NS3 hel inh 9.
For CCC1CCCCN1Cc1ccc(CNS(=O)(=O)c2ccc3c(c2)oc(=O)n3C)o1 (stereo not given) the results were EBNA-1 inhibitor -8, PABP1 MLLE inh -9, PABP FP inh 68*, eIF4H inh 55*, ZTA DNA inh -12 and HCV NS3 hel inh 4.
Screening N#Cc1c(Nc2ccccc2Cl)s[nH]c1=O returned EBNA-1 inhibitor 8, PABP1 MLLE inh -131, PABP FP inh 4, eIF4H inh 10, ZTA DNA inh 8 and HCV NS3 hel inh 18.
`Cc1ccccc1SCC(=O)Nc1ccc(N2CCOCC2)cc1` gave EBNA-1 inhibitor 6, PABP1 MLLE inh 20, PABP FP inh -1, eIF4H inh 7, ZTA DNA inh 1 and HCV NS3 hel inh 14.
For COc1ccc(NC(=O)Nc2nc3c(s2)CCCC3)cc1 the results were EBNA-1 inhibitor 7, PABP1 MLLE inh 0, PABP FP inh active, eIF4H inh 80*, ZTA DNA inh 3 and HCV NS3 hel inh -6.
Cc1cc(C(=O)C(C)Cl)c(C)n1Cc1ccco1 (stereo not given) was read as EBNA-1 inhibitor 4, PABP1 MLLE inh 4, PABP FP inh 1.6*, eIF4H inh 101*, ZTA DNA inh 9 and HCV NS3 hel inh 14.
`CN(/N=C/c1cc(Cl)ccc1O)C1=NS(=O)(=O)c2ccccc21` gave EBNA-1 inhibitor 4, PABP1 MLLE inh -3, PABP FP inh 20, eIF4H inh -9, ZTA DNA inh 1 and HCV NS3 hel inh 4.
Cn1cc(Br)c(C(=O)NC2CCCCCC2)n1 was read as PABP1 MLLE inh 4, PABP FP inh 3, eIF4H inh 80* and HCV NS3 hel inh 10.
Screening CCNC(=O)COC(=O)c1cc(-c2ccco2)nc2ccccc12 returned EBNA-1 inhibitor 7, PABP1 MLLE inh -9, PABP FP inh 69*, eIF4H inh 89*, ZTA DNA inh -8 and HCV NS3 hel inh 29.
For Cc1cc(NC(=O)CCC(=O)N(c2ccc(F)cc2)C(C(=O)NC2CCCC2)c2ccccc2)no1 (stereo not given) the results were EBNA-1 inhibitor -10, PABP1 MLLE inh -4, PABP FP inh -5, eIF4H inh 6, ZTA DNA inh -1 and HCV NS3 hel inh -6.
O=C1CC(C(=O)N(c2cccc(F)c2)C(C(=O)NC2CCCC2)c2ccccn2)CS1 (stereo not given) was read as EBNA-1 inhibitor -6, PABP1 MLLE inh 21, PABP FP inh -3, eIF4H inh -12, ZTA DNA inh -19 and HCV NS3 hel inh 8.
Screening O=C(/C=C/c1ccco1)Nc1scc(-c2ccccc2)c1C(=O)O returned EBNA-1 inhibitor 8, PABP1 MLLE inh 1, PABP FP inh 67*, eIF4H inh 79*, ZTA DNA inh 20 and HCV NS3 hel inh 29.
Cc1ccc(S(=O)(=O)N2CCCCC2)cc1NC(=O)Cn1cnnn1 was read as EBNA-1 inhibitor -6, PABP1 MLLE inh 3, PABP FP inh 10, eIF4H inh -6, ZTA DNA inh -17 and HCV NS3 hel inh -3.
`COc1cc(/C=C/C(=O)OCC(=O)NC(=O)NC2CCCC2)ccc1OCC#N` gave PABP1 MLLE inh 12.
Screening CC(C)CC(=O)N1CCN(c2ccc(NC(=O)c3ccco3)cc2)CC1 returned EBNA-1 inhibitor 14, PABP1 MLLE inh -6, PABP FP inh -1, eIF4H inh -7, ZTA DNA inh 8 and HCV NS3 hel inh 4.
Screening O=C(CSc1nc(O)c(Cc2ccccc2)c(=O)[nH]1)Nc1ccccc1 returned EBNA-1 inhibitor 2, PABP1 MLLE inh 43*, PABP FP inh -7, eIF4H inh 1, ZTA DNA inh -12 and HCV NS3 hel inh 0.
`CC(/C=C1\SC(=S)N(NC(=O)c2ccccc2C)C1=O)=C\c1ccccc1` gave EBNA-1 inhibitor -2, PABP1 MLLE inh -10, PABP FP inh -10, eIF4H inh 7, ZTA DNA inh 9 and HCV NS3 hel inh 10.
Screening C=CCN1C(=O)C2(NNc3ccccc3O2)c2ccccc21 (stereo not given) returned EBNA-1 inhibitor -10, PABP1 MLLE inh -94, PABP FP inh 125*, eIF4H inh 101*, ZTA DNA inh 13 and HCV NS3 hel inh -4.
For Cc1ccc2oc(C(=O)N3CCN(c4cccc(C)n4)CC3)c(C)c2c1 the results were EBNA-1 inhibitor 0, PABP1 MLLE inh 2, PABP FP inh 6, eIF4H inh 11, ZTA DNA inh -7 and HCV NS3 hel inh -8.
Screening O=C(O)c1ccc(Cl)c(S(=O)(=O)N(Cc2ccccc2)c2ccccc2)c1 returned EBNA-1 inhibitor 3, PABP1 MLLE inh -2, PABP FP inh 0, eIF4H inh -5, ZTA DNA inh 1 and HCV NS3 hel inh -19.
For COc1ccc(NS(=O)(=O)c2cccc(C(=O)NCC(c3ccc(OC)cc3)N3CCOCC3)c2)cc1 (stereo not given) the results were EBNA-1 inhibitor 4, PABP1 MLLE inh -6, PABP FP inh -1, eIF4H inh -5, ZTA DNA inh -4 and HCV NS3 hel inh -15.
Screening O=C1N=C(N2CCOCC2)S/C1=C/c1cc2c(cc1[N+](=O)[O-])OCO2 returned EBNA-1 inhibitor -5, PABP1 MLLE inh -7, PABP FP inh 59*, eIF4H inh 87*, ZTA DNA inh -4 and HCV NS3 hel inh -6.
For CCOC(=O)N1CCN(C(=O)COc2ccc3c(c2)C(=O)CC(C)(C)O3)CC1 the results were EBNA-1 inhibitor -8, PABP1 MLLE inh -4, PABP FP inh 79*, eIF4H inh inconclusive, ZTA DNA inh -5 and HCV NS3 hel inh -6.
For Cc1c(C(=O)NC(C)c2ccc(-n3ccnc3)cc2)cccc1[N+](=O)[O-] (stereo not given) the results were EBNA-1 inhibitor 5, PABP1 MLLE inh 6, PABP FP inh 18, eIF4H inh -6, ZTA DNA inh 15 and HCV NS3 hel inh -11.
COc1ccc(NC(=O)COC(=O)CCNS(=O)(=O)c2ccccc2)cc1OC was read as EBNA-1 inhibitor -7, PABP1 MLLE inh -19, PABP FP inh 58*, eIF4H inh active, ZTA DNA inh 15 and HCV NS3 hel inh -4.
`COc1cccc(NC(=S)N/N=C2/CCCCc3ccccc32)c1` gave PABP1 MLLE inh 45*, PABP FP inh 20, eIF4H inh 18 and HCV NS3 hel inh -5.
`O=C(O)c1cnn(-c2ccccc2)c1-c1ccncc1` gave EBNA-1 inhibitor 4, PABP1 MLLE inh 4, PABP FP inh 23, eIF4H inh 57*, ZTA DNA inh 0 and HCV NS3 hel inh 17.
O=C(NC(=S)N1CCCCCC1)c1ccccc1Cl was read as EBNA-1 inhibitor -5, PABP1 MLLE inh 44*, PABP FP inh -6, eIF4H inh -4, ZTA DNA inh 10 and HCV NS3 hel inh -8.
